Consider 18 compounds from ChEMBL document CHEMBL1126583, “Potent quinoxaline-spaced phosphono alpha-amino acids of the AP-6 type as competitive NMDA antagonists: synthesis and biological evaluation” (J Med Chem, 1993).

The structures appear in SMILES notation. Bounds are passed on as bounds.

Experiment [1] addresses Glutamate NMDA receptor. Kind of experiment: Tested for binding affinity against NMDA receptor, from rat synaptic membrane, using [3H]-CPP as the radioligand. Put shortly:
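Rat whole-brain crude synaptic membranes, Triton X-100 treated and frozen at -70 °C; 0.2–0.5 mg protein incubated 15 min at 23 °C with 8 nM [3H]CPP in 50 mM Tris HCl pH 7.6. Nonspecific binding defined with 1.0 mM NMDA. Bound ligand separated by centrifugation and counted by scintillation. Triplicates, 5–10 concentrations; IC50 with 95% confidence limits.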

The target in experiment [2] is Glutamate NMDA receptor. Kind of experiment: Tested for binding affinity against NMDA receptor, from rat synaptic membrane, using [3H]TCP as the radioligand. The gist of the method:
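Stimulated binding assay on rat whole-brain synaptic membranes in 5.0 mM Tris HCl pH 7.4. […] 100 μM MK-801 defines nonspecific binding. Filtration through PEI-soaked glass-fiber filters, then scintillation counting. Triplicates, 5–10 concentrations; IC50 with 95% confidence limits.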

The target in experiment [3] is Glutamate NMDA receptor. Put plainly: Tested for binding affinity against NMDA receptor, from rat synaptic membrane, using [3H]glycine as the radioligand. The gist of the method:
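Rat whole-brain synaptic membranes washed and resuspended in 50 mM Tris citrate. Separation by centrifugation, then scintillation counting.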

Broadly, the IC50 is the concentration needed to halve the response being measured. Take `NC(Cc1nc2ccccc2nc1CCP(=O)(O)O)C(=O)O` (configuration not stated): the IC50 on Glutamate NMDA receptor [1] is > 1000 nM. In the case of `Cc1cc2nc(CC(N)C(=O)O)c(CP(=O)(O)O)nc2cc1C` (configuration not stated), the values for the half-inhibitory concentration (IC50) on Glutamate NMDA receptor [2] and at Glutamate NMDA receptor [1] were 16400 nM and 22.3 nM, respectively.

Regarding `NC(Cc1nc2cc3ccccc3cc2nc1CP(=O)(O)O)C(=O)O` (configuration not stated), the values for the concentration for half-maximal inhibition (IC50) at Glutamate NMDA receptor [2] and at Glutamate NMDA receptor [1] were 5600 nM and 6.5 nM, respectively. Consider `NC(Cc1nc2cc(F)c(F)cc2nc1CP(=O)(O)O)C(=O)O` (configuration not stated), for which the IC50 on Glutamate NMDA receptor [1] was 166 nM.

For the compound `NC(Cc1nc2ccc(Cl)cc2nc1CP(=O)(O)O)C(=O)O` (configuration not stated), the half-inhibitory concentration (IC50) was found to be 13900 nM on Glutamate NMDA receptor [2], 1800 nM on Glutamate NMDA receptor [3] and 38 nM on Glutamate NMDA receptor [1]. In the same order, the values of `NC(Cc1nc2cc(Cl)ccc2nc1CP(=O)(O)O)C(=O)O` (configuration not stated) are 8600 nM, > 100000 nM and 24 nM.

`CCOC(=O)C(N)Cc1nc2ccccc2nc1CP(=O)(O)O` (configuration not stated): the IC50 at Glutamate NMDA receptor [1] was > 1000 nM.

As to `COc1cc2nc(CC(N)C(=O)O)c(CP(=O)(O)O)nc2cc1OC` (configuration not stated), at Glutamate NMDA receptor [1], the IC50 came out at 832 nM.

Take `NC(Cc1nc2c(Cl)ccc(Cl)c2nc1CP(=O)(O)O)C(=O)O` (configuration not stated): the IC50 on Glutamate NMDA receptor [1] is 245 nM. As to `O=C(O)C1CN(CCCP(=O)(O)O)CCN1` (configuration not stated), the IC50 at Glutamate NMDA receptor [3] was > 100000 nM; at Glutamate NMDA receptor [1] it was 113 nM. As for `NC(Cc1nc2ccccc2nc1/C=C/P(=O)(O)O)C(=O)O` (configuration not stated), the concentration for half-maximal inhibition (IC50) at Glutamate NMDA receptor [1] is > 1000 nM. Take `NC(Cc1cc2nccnc2cc1CP(=O)(O)O)C(=O)O` (configuration not stated): the 50% inhibitory concentration (IC50) at Glutamate NMDA receptor [1] is > 1000 nM. Take `NC(Cc1nc2cc(Cl)c(Cl)cc2nc1CP(=O)(O)O)C(=O)O` (configuration not stated): the IC50 on Glutamate NMDA receptor [2] was 11700 nM; at Glutamate NMDA receptor [3], 610 nM; at Glutamate NMDA receptor [1], 3.4 nM. `NC(Cc1nc2ccccc2nc1CP(=O)(O)O)C(=O)O` (single isomer, unassigned; (+)): the IC50 at Glutamate NMDA receptor [1] was > 1000 nM. As to `NC(Cc1nc2ccccc2nc1CP(=O)(O)O)C(=O)O` (stereo in doubt; 7), the values for the concentration for half-maximal inhibition (IC50) on Glutamate NMDA receptor [2], at Glutamate NMDA receptor [3] and at Glutamate NMDA receptor [1] were 28000 nM, 4700 nM and 119 nM, respectively.

For the compound `NC(Cc1nc2ccccc2nc1CP(=O)(O)O)C(=O)O` (stereo in doubt; 9), the IC50 worked out at 21000 nM at Glutamate NMDA receptor [2] and 29.3 nM at Glutamate NMDA receptor [1].

Consider `NC(CCCCCP(=O)(O)O)C(=O)O` (configuration not stated) [AP-7], for which the IC50 on Glutamate NMDA receptor [2] is 302000 nM. Consider `O=C(O)[C@@H]1C[C@H](CP(=O)(O)O)CCN1` [SELFOTEL], for which the figures for the IC50 on Glutamate NMDA receptor [2], at Glutamate NMDA receptor [3] and at Glutamate NMDA receptor [1] were 22400 nM, > 100000 nM and 28 nM, respectively.
